Test results published in ChEMBL document CHEMBL1126286, “Oral hypoglycemic agents. Pyrimido[1,2-a]indoles and related compounds” (1992).

Columns and labels:
Type in all cases: functional
Rattus norvegicus [1] = assay: Hypoglycemic activity was tested in rats at a standard dose of 100 mg/kg and calculated as percent of vehicle control after 4 hours (six rats per group)
In short: (§1)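 Fed male Sprague-Dawley CD rats (280-320 g), six per group, 100 mg/kg po as solution in water or suspension in 0.5% carboxymethylcellulose (1 mL/kg); parallel vehicle controls. Tail-vein blood (0.3 mL) taken 2 and 4 h post-dose into EDTA and Trasylol; plasma glucose by glucose oxidase-peroxidase, expressed as percent of vehicle control; Student-Newman-Keuls test for significance.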

Rattus norvegicus [2] = assay: Hypoglycemic activity was tested in rats at a standard dose of 100 mg/kg and calculated as percent of vehicle control after 2 hours (six rats per group); in short: as §1
Rattus norvegicus [3] = species: Rattus norvegicus; assay: Potency to dissociate hypoglycemic activity relative to compound 38
In short: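 Three-point oral dose-response in fed male Sprague-Dawley CD rats, eight per group, with the reference standard run alongside; 10, 30 and 100 mg/kg po (some studies 10, 20, 50 mg/kg). Rats exsanguinated by decapitation at 4 h; blood into EDTA and Trasylol, plasma glucose by glucose oxidase-peroxidase; potency relative to standard.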

SMILES | Blood glucose (Rattus norvegicus [1]) | Blood glucose (Rattus norvegicus [2]) | Relative potency (Rattus norvegicus [3]) | Blood glucose (Rattus norvegicus [1]; 100 mg/kg) | Blood glucose (Rattus norvegicus [2]; 100 mg/kg)
CC1(C)CN=C2N(C1)c1ccccc1C2(N)c1ccccc1.Cl.Cl (stereo unspecified) | 68% | 78% | 0.9 |  | 
Cl.Cl.NC1(c2ccccc2)C2=NCCCN2c2ccccc21 (stereo unspecified) | 93% | 84% | 0.47 |  | 
Cl.Cl.OC1(c2ccccc2)C2=NCC3(CCNCC3)CN2c2ccccc21 (stereo unspecified) | 92% | 102% |  |  | 
CC1(C)CN=C2N(C1)c1ccccc1C2(NC(=O)c1ccccc1)c1ccccc1.Cl (stereo unspecified) | 116% | 104% |  |  | 
CCCCC1(O)C2=NCC3(CCCCC3)CN2c2ccccc21.Cl (stereo unspecified) | 68% | 60% | 3.69 |  | 
C=CCC1(O)C2=NCC(C)(C)CN2c2ccccc21.Cl (stereo unspecified) | 74% | 86% |  |  | 
CC1(C)CN=C2N(C1)c1ccccc1C2(O)C1CC1.Cl (stereo unspecified) | 81% | 83% | 0.11 |  | 
CCC1(O)C2=NCC(C)(C)CN2c2ccccc21.Cl (stereo unspecified) | 93% | 89% |  |  | 
CC(C)(C)CC1(O)C2=NCC(C)(C)CN2c2ccccc21.Cl (stereo unspecified) | 81% | 68% | 0.65 |  | 
CC1(C)CN=C2N(C1)c1ccccc1C2(NS(C)(=O)=O)c1ccccc1.Cl (stereo unspecified) | 67% | 76% | 0.04 |  | 
CCCC(=O)NC1(c2ccccc2)C2=NCC(C)(C)CN2c2ccccc21.Cl (stereo unspecified) | 77% | 101% |  |  | 
CCCCC1(O)C2=NCC(C)(C)CN2c2ccccc21.Cl (stereo unspecified) | 67% | 58% |  |  | 
Cl.OC1(c2ccc3ccccc3c2)C2=NCCCN2c2ccccc21 (stereo unspecified) | 64% | 88% | 0.01 |  | 
Cl.OC1(c2ccccc2)C2=NCCCN2c2ccccc21 (stereo unspecified) | 82% | 86% | 0.52 |  | 
Cl.OC1(CC2CCCCC2)C2=NCCCN2c2ccccc21 (stereo unspecified) | 81% | 77% | 0.12 |  | 
CC(C)CC1(O)C2=NCCCN2c2ccccc21.Cl (stereo unspecified) | 86% | 79% |  |  | 
CCOCCCCC1(O)C2=NCCCN2c2ccccc21.Cl (stereo unspecified) | 96% | 100% |  |  | 
COCC(C)CC1(O)C2=NCCCN2c2ccccc21.Cl (stereo unspecified) | 98% | 94% |  |  | 
CC1(C)CN=C2N(C1)c1ccccc1C2(O)c1ccccc1.Cl (stereo unspecified) | 75% | 90% | 1 |  | 
COCC(C)CC1(O)C2=NCC(C)(C)CN2c2ccccc21.Cl (stereo unspecified) | 72% | 73% | 0.47 |  | 
CC(=O)NC1(c2ccccc2)C2=NCC3(CCCC3)CN2c2ccccc21.Cl (stereo unspecified) | 90% | 99% |  |  | 
CC(C)CC1(O)C2=NCC(C)(C)CN2c2ccccc21.Cl (stereo unspecified) | 77% | 88% | 0.69 |  | 
Cl.OCC#CC1(O)C2=NCCCN2c2ccccc21 (stereo unspecified) | 94% | 94% |  |  | 
CC(=O)NC1(c2cccc(Cl)c2)C2=NCCCN2c2ccccc21.Cl (stereo unspecified) | 85% | 89% | 0.5 |  | 

SMILES | Blood glucose (Rattus norvegicus [1]) | Blood glucose (Rattus norvegicus [2]) | Relative potency (Rattus norvegicus [3]) | Blood glucose (Rattus norvegicus [1]; 100 mg/kg) | Blood glucose (Rattus norvegicus [2]; 100 mg/kg)
Cl.NC1(c2cccc(Cl)c2)C2=NCCCN2c2ccccc21 (stereo unspecified) | 84% | 95% |  |  | 
COCCCCC1(O)C2=NCC(C)(C)CN2c2ccccc21.Cl (stereo unspecified) | 87% | 79% | 0.05 |  | 
CCC(CC)CC1(O)C2=NCCCN2c2ccccc21.Cl (stereo unspecified) | 68% | 82% | 0.86 |  | 
Cl.OC1(c2cccc(Cl)c2)C2=NCCCN2c2ccccc21 (stereo unspecified) | 84% | 99% |  |  | 
CC(=O)NC1(c2ccccc2)C2=NCCCN2c2ccccc21.Cl (stereo unspecified) | 75% | 76% | 0.03 |  | 
CCCCCCC1(O)C2=NCC(C)(C)CN2c2ccccc21.Cl (stereo unspecified) | 107% | 103% |  |  | 
CC(C)CCC1(O)C2=NCC(C)(C)CN2c2ccccc21.Cl (stereo unspecified) | 78% | 65% |  |  | 
COCCCCC1(O)C2=NCCCN2c2ccccc21.Cl (stereo unspecified) | 87% | 86% |  |  | 
CCOCCCCC1(O)C2=NCC(C)(C)CN2c2ccccc21.Cl (stereo unspecified) | 86% | 88% |  |  | 
Cl.OC1(c2ccccc2)C2=NCC3(CCCCCC3)CN2c2ccccc21 (stereo unspecified) | 76% | 87% | 0.3 |  | 
Cl.OC1(c2ccccc2)C2=NCC3(CCCC3)CN2c2ccccc21 (stereo unspecified) | 71% | 75% | 0.1 |  | 
CC(CCC1(O)C2=NCCCN2c2ccccc21)c1ccccc1.Cl (stereo unspecified) | 88% | 99% |  |  | 
COC(C)CCC1(O)C2=NCCCN2c2ccccc21.Cl (stereo unspecified) | 95% | 88% |  |  | 
Cc1ccc(S(=O)(=O)NC(=O)NC2(c3ccccc3)C3=NCC(C)(C)CN3c3ccccc32)cc1.Cl (stereo unspecified) | 90% | 101% |  |  | 
CC(=O)NC1(c2ccccc2)C2=NCC(C)(C)CN2c2ccccc21.Cl (stereo unspecified) | 77% | 85% | 0.03 |  | 
COC(C)CCC1(O)C2=NCC(C)(C)CN2c2ccccc21.Cl (stereo unspecified) | 73% | 69% | 1.1 |  | 
CC1(C)CN=C2N(C1)c1ccccc1C2(O)CCCCOCc1ccccc1.Cl (stereo unspecified) | 91% | 76% |  |  | 
CC(=O)NC1(c2ccc3ccccc3c2)C2=NCCCN2c2ccccc21.Cl (stereo unspecified) | 100% | 104% |  |  | 
CC(=O)NC1(c2ccccc2)C2=NCCCCN2c2ccccc21.Cl (stereo unspecified) | 73% | 86% | 0.13 |  | 
CC1(C)CN=C2N(C1)c1ccccc1C2(O)CC1CCCCC1.Cl (stereo unspecified) | 84% | 79% |  |  | 
Cl.OC1(c2ccccc2)C2=NCC3(CCCCC3)CN2c2ccccc21 (stereo unspecified) |  |  | 1.33 | 60% | 78%
Cl.OC1(c2ccccc2)C2=NCC3(CCCCC3)CN2c2ccccc21 (single isomer, unassigned; (+)) |  |  |  | 69% | 82%
Cl.OC1(c2ccccc2)C2=NCC3(CCCCC3)CN2c2ccccc21 (single isomer, unassigned; (-)) |  |  |  | 71% | 81%
